This passage reports IC50, Activity and Imax results from ChEMBL document CHEMBL1133010, “Structure-function studies of polymyxin B nonapeptide: implications to sensitization of gram-negative bacteria” (J Med Chem, 2000).

What all share (assay type): functional
The test system of assay [1] is Escherichia coli. The assay is described as follows: Inhibitory concentration required to displace dansyl-PMBN (0.55 uM) from maximal specific binding to Escherichia coli LPS. The following applies: Escherichia coli. The gist of the method:
(§1)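 Fluorescence displacement assay. E. coli LPS (3 µg/mL, ~2 × 10^-7 M) in 5 mM HEPES pH 7.2 was pre-equilibrated with dansyl-PMBN (0.55 µM). Peptide was added stepwise at 5-min intervals from 1 × 10^-5 to 1 × 10^-3 M stocks. Fluorescence read at excitation 340 nm and emission 485 nm after each addition. Percent inhibition was plotted against concentration to give maximal and 50% displacement. 2-3 repeats.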

For assay [2], the system named is Klebsiella pneumoniae. The assay is described as follows: Relative sensitizing activity against Klebsiella pneumoniae was determined as a percent of pPMBN (50 ug/mL) as a control. A digest of the protocol: (§2)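 Clinical isolates at 1 × 10^5 CFU per well, in ISB with a 2-fold serial dilution (1000-0.5 µg/mL) of novobiocin. Peptide added at 50 µg/mL final. Incubated 20 h at 37 °C and read by visible growth. Sensitizing activity is the fold drop in novobiocin MIC with versus without peptide, expressed as percent of that given by 50 µg/mL pPMBN.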

Assay [3] relates to Escherichia coli. The assay is described as follows: Relative sensitizing activity against Escherichia coli was determined as a percent of pPMBN (50 ug/mL) as a control. The gist of the method: as §2
Assay [4] relates to Escherichia coli. As to the kind of experiment: Maximal displacement of dansyl-PMBN from Escherichia coli LPS. The gist of the method:
as §1

Regarding `CC(C)C[C@@H]1NC(=O)[C@@H](Cc2ccccc2)NC(=O)[C@H](CCN)NC(=O)[C@@H](NC(=O)[C@H](CCN)NC(=O)[C@@H](N)[C@@H](C)O)CCNC(=O)[C@H]([C@@H](C)O)NC(=O)[C@H](CCCCN)NC(=O)[C@H](CCCCN)NC1=O` [listing 1 of 2 here], the IC50 in assay [1] came out at 12 µM. In the case of `CC(C)C[C@@H]1NC(=O)[C@@H](Cc2ccccc2)NC(=O)[C@H](CCCCN)NC(=O)[C@@H](NC(=O)[C@H](CCCCN)NC(=O)[C@@H](N)[C@@H](C)O)CCNC(=O)[C@H]([C@@H](C)O)NC(=O)[C@H](CCN)NC(=O)[C@H](CCN)NC1=O` [listing 1 of 2 here], the values for the Activity in assay [2] and in assay [3] were 13% and 9%, respectively. In the case of `CC(C)C[C@@H]1NC(=O)[C@@H](Cc2ccccc2)NC(=O)[C@H](CCCCN)NC(=O)[C@@H](NC(=O)[C@H](CCCCN)NC(=O)[C@@H](N)[C@@H](C)O)CCNC(=O)[C@H]([C@@H](C)O)NC(=O)[C@H](CCN)NC(=O)[C@H](CCN)NC1=O` [listing 2 of 2 here], the IC50 in assay [1] was 14 µM. `CC(C)C[C@H]1NC(=O)[C@@H](Cc2ccccc2)NC(=O)[C@@H](CCN)NC(=O)[C@H](CCN)NC(=O)[C@@H](NC(=O)[C@@H](N)[C@@H](C)O)CCNC(=O)[C@H]([C@@H](C)O)NC(=O)[C@@H](CCN)NC(=O)[C@H](CCN)NC1=O` had an Imax in assay [4] of 60%. With `CC(C)C[C@@H]1NC(=O)[C@@H](Cc2ccccc2)NC(=O)[C@H](CCCCN)NC(=O)[C@@H](NC(=O)[C@H](CCCCN)NC(=O)[C@@H](N)[C@@H](C)O)CCNC(=O)[C@H]([C@@H](C)O)NC(=O)[C@H](CCCCN)NC(=O)[C@H](CCCCN)NC1=O` [listing 1 of 2 here], the IC50 in assay [1] was found to be 30 µM. This lies in the double-digit micromolar range.

`CC(C)C[C@@H]1NC(=O)[C@@H](Cc2ccccc2)NC(=O)[C@H](CN)NC(=O)[C@@H](NC(=O)[C@H](CN)NC(=O)[C@@H](N)[C@@H](C)O)CNC(=O)[C@H]([C@@H](C)O)NC(=O)[C@H](CN)NC(=O)[C@H](CN)NC1=O` [listing 1 of 2 here] yielded an IC50 in assay [1] of 30 µM. For the compound `CC(C)C[C@H]1NC(=O)[C@@H](Cc2ccccc2)NC(=O)[C@@H](CCCCN)NC(=O)[C@H](NC(=O)[C@H](CCCCN)NC(=O)[C@@H](N)[C@@H](C)O)CCNC(=O)[C@H]([C@@H](C)O)NC(=O)[C@@H](CCN)NC(=O)[C@H](CCN)NC1=O`, the Imax in assay [4] is 64%. Take `CC(C)C[C@H]1NC(=O)[C@@H](Cc2ccccc2)NC(=O)[C@@H](CCN)NC(=O)[C@H](NC(=O)[C@H](CCN)NC(=O)[C@@H](N)[C@@H](C)O)CCCCNC(=O)[C@H]([C@@H](C)O)NC(=O)[C@@H](CCN)NC(=O)[C@H](CCN)NC1=O`: the Imax in assay [4] turned out to be 60%. Turning to `CC(C)C[C@@H]1NC(=O)[C@H](Cc2ccccc2)NC(=O)[C@H](CCN)NC(=O)[C@@H](NC(=O)[C@H](CCN)NC(=O)[C@@H](N)[C@@H](C)O)CCNC(=O)[C@H]([C@@H](C)O)NC(=O)[C@H](CCN)NC(=O)[C@H](CCN)NC1=O`, the Activity in assay [2] is reported as 9%; in assay [3], 5%. As for `CC(C)C[C@H]1NC(=O)[C@@H](Cc2ccccc2)NC(=O)[C@@H](CN)NC(=O)[C@H](NC(=O)[C@H](CN)NC(=O)[C@@H](N)[C@@H](C)O)CNC(=O)[C@H]([C@@H](C)O)NC(=O)[C@@H](CN)NC(=O)[C@H](CN)NC1=O`, in assay [4], the Imax was found to be 64%.

For `CC(C)C[C@@H]1NC(=O)[C@@H](Cc2ccccc2)NC(=O)[C@H](CCN)NC(=O)[C@@H](NC(=O)[C@H](CCN)NC(=O)[C@@H](N)[C@@H](C)O)CCNC(=O)[C@H]([C@@H](C)O)NC(=O)[C@H](CCCCN)NC(=O)[C@H](CCCCN)NC1=O` [listing 2 of 2 here], the Activity in assay [2] is 26%; in assay [3], 40%. In assay [4], `CC(C)C[C@H]1NC(=O)[C@H](Cc2ccccc2)NC(=O)[C@@H](CCN)NC(=O)[C@H](NC(=O)[C@H](CCN)NC(=O)[C@@H](N)[C@@H](C)O)CCNC(=O)[C@H]([C@@H](C)O)NC(=O)[C@@H](CCN)NC(=O)[C@H](CCN)NC1=O` came in with an Imax of 64%. `CC(C)C[C@@H]1NC(=O)[C@@H](Cc2ccccc2)NC(=O)[C@H](CCN)NC(=O)[C@@H](NC(=O)[C@H](CCN)NC(=O)[C@@H](N)[C@@H](C)O)CCCCNC(=O)[C@H]([C@@H](C)O)NC(=O)[C@H](CCN)NC(=O)[C@H](CCN)NC1=O`: the Activity is reported as 18% in assay [2] and 17% in assay [3]. `CC(C)C[C@@H]1NC(=O)[C@@H](Cc2ccccc2)NC(=O)[C@@H](NC(=O)[C@H](CCN)NC(=O)[C@H](CCN)NC(=O)[C@@H](N)[C@@H](C)O)CCNC(=O)[C@H]([C@@H](C)O)NC(=O)[C@H](CCN)NC(=O)[C@H](CCN)NC1=O`: the values for the Activity in assay [2] and in assay [3] were 5% and 4%, respectively. Compound `CC(C)C[C@H]1NC(=O)[C@H](Cc2ccccc2)NC(=O)[C@@H](CCN=C(N)N)NC(=O)[C@H](NC(=O)[C@H](CCN=C(N)N)NC(=O)[C@@H](N)[C@@H](C)O)CCNC(=O)[C@H]([C@@H](C)O)NC(=O)[C@@H](CCN=C(N)N)NC(=O)[C@H](CCN=C(N)N)NC1=O` yielded an Imax in assay [4] of 80%. Still for that read-out and setting: in the case of `CC(C)C[C@H]1NC(=O)[C@@H](Cc2ccccc2)NC(=O)[C@@H](CCN)NC(=O)[C@H](NC(=O)[C@H](CCN)NC(=O)[C@@H](N)[C@@H](C)O)CCNC(=O)[C@H]([C@@H](C)O)NC(=O)[C@@H](CCN)NC(=O)[C@H](CCN)NC1=O` (stereo in doubt; form 1) it was 80%. As for `CC(C)C[C@@H]1NC(=O)[C@@H](Cc2ccccc2)NC(=O)[C@H](CCN)NC(=O)[C@@H](NC(=O)[C@H](CCN)NC(=O)[C@@H](N)[C@@H](C)O)CCNC(=O)[C@H]([C@@H](C)O)NC(=O)[C@H](CCN)NC(=O)[C@H](CCN)NC1=O` (stereo in doubt; form 2), the Activity in assay [2] is recorded as 93%; in assay [3] it was 96%.

Take `CC(C)C[C@H]1NC(=O)[C@@H](Cc2ccccc2)NC(=O)[C@@H](NC(=O)[C@H](CCN)NC(=O)[C@H](CCN)NC(=O)[C@@H](N)[C@@H](C)O)CCNC(=O)[C@H]([C@@H](C)O)NC(=O)[C@@H](CCN)NC(=O)[C@H](CCN)NC1=O`: in assay [4], the Imax turned out to be 45%. `CC(C)C[C@@H]1NC(=O)[C@@H](Cc2ccccc2)NC(=O)[C@H](CCN=C(N)N)NC(=O)[C@@H](NC(=O)[C@H](CCN=C(N)N)NC(=O)[C@@H](N)[C@@H](C)O)CCNC(=O)[C@H]([C@@H](C)O)NC(=O)[C@H](CCN=C(N)N)NC(=O)[C@H](CCN=C(N)N)NC1=O`: the Activity in assay [2] and in assay [3] was 25% each time. In assay [4], `CC(C)C[C@H]1NC(=O)[C@@H](Cc2ccccc2)NC(=O)[C@@H](CCCN)NC(=O)[C@H](NC(=O)[C@H](CCCN)NC(=O)[C@@H](N)[C@@H](C)O)CCCNC(=O)[C@H]([C@@H](C)O)NC(=O)[C@@H](CCCN)NC(=O)[C@H](CCCN)NC1=O` returned an Imax of 62%.

Consider `CC(C)C[C@H]1NC(=O)[C@@H](Cc2ccccc2)NC(=O)[C@@H](CCN)NC(=O)[C@H](NC(=O)[C@H](CCN)NC(=O)[C@@H](N)[C@@H](C)O)CCNC(=O)[C@H]([C@@H](C)O)NC(=O)[C@@H](CCN)NC(=O)[C@H](CCN)NC1=O` (stereo in doubt; form 2), for which the Imax in assay [4] was found to be 80%. Still for that read-out and setting: in the case of `CC(C)C[C@H]1NC(=O)[C@@H](Cc2ccccc2)NC(=O)[C@@H](CCCCN)NC(=O)[C@H](NC(=O)[C@H](CCCCN)NC(=O)[C@@H](N)[C@@H](C)O)CCCCNC(=O)[C@H]([C@@H](C)O)NC(=O)[C@@H](CCCCN)NC(=O)[C@H](CCCCN)NC1=O` it was 60%. Turning to `CC(C)C[C@@H]1NC(=O)[C@@H](Cc2ccccc2)NC(=O)[C@H](CCN)NC(=O)[C@H](CCN)NC(=O)[C@@H](NC(=O)[C@@H](N)[C@@H](C)O)CCNC(=O)[C@H]([C@@H](C)O)NC(=O)[C@H](CCN)NC(=O)[C@H](CCN)NC1=O`, the Activity in assay [2] amounted to 5%; in assay [3] it was 7%.

The compound `CC(C)C[C@H]1NC(=O)[C@@H](Cc2ccccc2)NC(=O)[C@@H](CCN)NC(=O)[C@H](NC(=O)[C@H](CCN)NC(=O)[C@@H](N)[C@@H](C)O)CCNC(=O)[C@H]([C@@H](C)O)NC(=O)[C@@H](CCCCN)NC(=O)[C@H](CCCCN)NC1=O` returned an Imax in assay [4] of 62%. Turning to `CC(C)C[C@@H]1NC(=O)[C@@H](Cc2ccccc2)NC(=O)[C@H](CCCN)NC(=O)[C@@H](NC(=O)[C@H](CCCN)NC(=O)[C@@H](N)[C@@H](C)O)CCCNC(=O)[C@H]([C@@H](C)O)NC(=O)[C@H](CCCN)NC(=O)[C@H](CCCN)NC1=O`, the Activity in assay [2] is 6%; in assay [3], 2%. The like results for `CC(C)C[C@@H]1NC(=O)[C@@H](Cc2ccccc2)NC(=O)[C@H](CCCCN)NC(=O)[C@@H](NC(=O)[C@H](CCCCN)NC(=O)[C@@H](N)[C@@H](C)O)CCNC(=O)[C@H]([C@@H](C)O)NC(=O)[C@H](CCCCN)NC(=O)[C@H](CCCCN)NC1=O` [listing 2 of 2 here] were, in that order, 3% and 5%. The compound POLYMYXIN B had an Imax in assay [4] of 100%. The same measure, in the same setting: in the case of `CC(C)C[C@H]1NC(=O)[C@@H](Cc2ccccc2)NC(=O)[C@@H](CCCCN)NC(=O)[C@H](NC(=O)[C@H](CCCCN)NC(=O)[C@@H](N)[C@@H](C)O)CCNC(=O)[C@H]([C@@H](C)O)NC(=O)[C@@H](CCCCN)NC(=O)[C@H](CCCCN)NC1=O` it was 45%. In the case of `CC(C)C[C@@H]1NC(=O)[C@@H](Cc2ccccc2)NC(=O)[C@H](CCCCN)NC(=O)[C@@H](NC(=O)[C@H](CCCCN)NC(=O)[C@@H](N)[C@@H](C)O)CCCCNC(=O)[C@H]([C@@H](C)O)NC(=O)[C@H](CCCCN)NC(=O)[C@H](CCCCN)NC1=O`, the results for the Activity in assay [2] and in assay [3] were 3% and 4%, respectively. The corresponding values for `CC(C)C[C@@H]1NC(=O)[C@@H](Cc2ccccc2)NC(=O)[C@H](CN)NC(=O)[C@@H](NC(=O)[C@H](CN)NC(=O)[C@@H](N)[C@@H](C)O)CNC(=O)[C@H]([C@@H](C)O)NC(=O)[C@H](CN)NC(=O)[C@H](CN)NC1=O` [listing 2 of 2 here] are 5% and 11%.
